# Measured values reported in ChEMBL document CHEMBL4732237, “Discovery of 4-alkoxy-2-aryl-6,7-dimethoxyquinolines as a new class of topoisomerase I inhibitors endowed with potent in vitro anticancer activity” (2021).
# System: MDA-MB-435
# Assay: Growth inhibition of human MDA-MB-435 cells at 10 uM incubated for 48 hrs by sulforhodamine B assay relative to control
# Format: functional
# Conditions: read-out: GI
# How it was run: (§1)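 NCI-60 single-dose screen. Cells were grown in RPMI 1640 with 5% FBS and 2 mM L-glutamine and plated 24 h before drug addition. Compound was added at one concentration in DMSO-derived medium and incubated for 48 h at 37 °C in 5% CO2. Read-out was SRB protein stain at 515 nm. Result is percent growth versus the no-drug control and the time-zero cell count; values below 0 indicate lethality.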
row,SMILES,inhibition of growth at 10 µM
1,COc1cc2nc(-c3ccc(Cl)cc3)cc(OCCN3CCC(O)CC3)c2cc1OC,3%

# System: SK-MEL-2
# Assay: Growth inhibition of human SK-MEL-2 cells at 10 uM incubated for 48 hrs by sulforhodamine B assay relative to control
# Format: functional
# Conditions: read-out: GI
# How it was run: (§2)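 NCI one-dose screen. Cells grown in RPMI 1640 with 5% FBS and 2 mM L-glutamine, plated and incubated 24 h at 37 °C, 5% CO2. DMSO-dissolved drug added, then 48 h further incubation. Adherent cells fixed with cold TCA, suspension cells fixed after settling. Stained with 0.4% SRB, absorbance read at 515 nm. Reported as percent growth relative to no-drug control and time-zero cell number.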
row,SMILES,inhibition of growth at 10 µM
1,COc1cc2nc(-c3ccc(Cl)cc3)cc(OCCN3CCC(O)CC3)c2cc1OC,3%

# System: SK-MEL-28
# Assay: Growth inhibition of human SK-MEL-28 cells at 10 uM incubated for 48 hrs by sulforhodamine B assay relative to control
# Format: functional
# Conditions: read-out: GI
# How it was run: as §2
row,SMILES,inhibition of growth at 10 µM
1,COc1cc2nc(-c3ccc(Cl)cc3)cc(OCCN3CCC(O)CC3)c2cc1OC,3%

# System: SK-MEL-5
# Assay: Growth inhibition of human SK-MEL-5 cells at 10 uM incubated for 48 hrs by sulforhodamine B assay relative to control
# Format: functional
# Conditions: read-out: GI
# How it was run: as §2
row,SMILES,inhibition of growth at 10 µM
1,COc1cc2nc(-c3ccc(Cl)cc3)cc(OCCN3CCC(O)CC3)c2cc1OC,3%

# System: UACC-257
# Assay: Growth inhibition of human UACC-257 cells at 10 uM incubated for 48 hrs by sulforhodamine B assay relative to control
# Format: functional
# Conditions: read-out: GI
# How it was run: (§3)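 NCI one-dose screen across a 59-line panel. Cells were grown in RPMI 1640 with 5% FBS and 2 mM L-glutamine, plated and pre-incubated 24 h, then exposed to drug for 48 h at 37 °C, 5% CO2. Adherent cells were fixed with cold TCA (10% final), stained with 0.4% SRB in 1% acetic acid and read at 515 nm. Result is percent growth relative to no-drug control and time-zero cell count.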
row,SMILES,inhibition of growth at 10 µM
1,COc1cc2nc(-c3ccc(Cl)cc3)cc(OCCN3CCC(O)CC3)c2cc1OC,3%

# System: UACC-62
# Assay: Growth inhibition of human UACC-62 cells at 10 uM incubated for 48 hrs by sulforhodamine B assay relative to control
# Format: functional
# Conditions: read-out: GI
# How it was run: as §3
row,SMILES,inhibition of growth at 10 µM
1,COc1cc2nc(-c3ccc(Cl)cc3)cc(OCCN3CCC(O)CC3)c2cc1OC,3%

# System: OVCAR-3
# Assay: Growth inhibition of human OVCAR-3 cells at 10 uM incubated for 48 hrs by sulforhodamine B assay relative to control
# Format: functional
# Conditions: read-out: GI
# How it was run: as §2
row,SMILES,inhibition of growth at 10 µM
1,COc1cc2nc(-c3ccc(Cl)cc3)cc(OCCN3CCC(O)CC3)c2cc1OC,3%

# System: OVCAR-4
# Assay: Growth inhibition of human OVCAR-4 cells at 10 uM incubated for 48 hrs by sulforhodamine B assay relative to control
# Format: functional
# Conditions: read-out: GI
# How it was run: as §2
row,SMILES,inhibition of growth at 10 µM
1,COc1cc2nc(-c3ccc(Cl)cc3)cc(OCCN3CCC(O)CC3)c2cc1OC,3%

# System: OVCAR-5
# Assay: Growth inhibition of human OVCAR-5 cells at 10 uM incubated for 48 hrs by sulforhodamine B assay relative to control
# Format: functional
# Conditions: read-out: GI
# How it was run: as §2
row,SMILES,inhibition of growth at 10 µM
1,COc1cc2nc(-c3ccc(Cl)cc3)cc(OCCN3CCC(O)CC3)c2cc1OC,3%

# System: OVCAR-8
# Assay: Growth inhibition of human OVCAR-8 cells at 10 uM incubated for 48 hrs by sulforhodamine B assay relative to control
# Format: functional
# Conditions: read-out: GI
# How it was run: as §2
row,SMILES,inhibition of growth at 10 µM
1,COc1cc2nc(-c3ccc(Cl)cc3)cc(OCCN3CCC(O)CC3)c2cc1OC,3%

# System: NCI/ADR-RES
# Assay: Growth inhibition of human NCI/ADR-RES cells at 10 uM incubated for 48 hrs by sulforhodamine B assay relative to control
# Format: functional
# Conditions: read-out: GI
# How it was run: as §2
row,SMILES,inhibition of growth at 10 µM
1,COc1cc2nc(-c3ccc(Cl)cc3)cc(OCCN3CCC(O)CC3)c2cc1OC,3%

# System: SN12C
# Assay: Growth inhibition of human SN12C cells at 10 uM incubated for 48 hrs by sulforhodamine B assay relative to control
# Format: functional
# Conditions: read-out: GI
# How it was run: as §2
row,SMILES,inhibition of growth at 10 µM
1,COc1cc2nc(-c3ccc(Cl)cc3)cc(OCCN3CCC(O)CC3)c2cc1OC,3%

# System: TK-10
# Assay: Growth inhibition of human TK-10 cells at 10 uM incubated for 48 hrs by sulforhodamine B assay relative to control
# Format: functional
# Conditions: read-out: GI
# How it was run: as §3
row,SMILES,inhibition of growth at 10 µM
1,COc1cc2nc(-c3ccc(Cl)cc3)cc(OCCN3CCC(O)CC3)c2cc1OC,3%

# System: PC-3
# Assay: Growth inhibition of human PC-3 cells at 10 uM incubated for 48 hrs by sulforhodamine B assay relative to control
# Format: functional
# Conditions: read-out: GI
# How it was run: as §2
row,SMILES,inhibition of growth at 10 µM
1,COc1cc2nc(-c3ccc(Cl)cc3)cc(OCCN3CCC(O)CC3)c2cc1OC,3%

# System: Hs-578T
# Assay: Growth inhibition of human HS-578T cells at 10 uM incubated for 48 hrs by sulforhodamine B assay relative to control
# Format: functional
# Conditions: read-out: GI
# How it was run: as §1
row,SMILES,inhibition of growth at 10 µM
1,COc1cc2nc(-c3ccc(Cl)cc3)cc(OCCN3CCC(O)CC3)c2cc1OC,3%

# System: BT-549
# Assay: Growth inhibition of human BT-549 cells at 10 uM incubated for 48 hrs by sulforhodamine B assay relative to control
# Format: functional
# Conditions: read-out: GI
# How it was run: as §1
row,SMILES,inhibition of growth at 10 µM
1,COc1cc2nc(-c3ccc(Cl)cc3)cc(OCCN3CCC(O)CC3)c2cc1OC,3%

# System: T47D
# Assay: Growth inhibition of human T47D cells at 10 uM incubated for 48 hrs by sulforhodamine B assay relative to control
# Format: functional
# Conditions: read-out: GI
# How it was run: as §3
row,SMILES,inhibition of growth at 10 µM
1,COc1cc2nc(-c3ccc(Cl)cc3)cc(OCCN3CCC(O)CC3)c2cc1OC,3%

# System: MDA-MB-468
# Assay: Growth inhibition of human MDA-MB-468 cells at 10 uM incubated for 48 hrs by sulforhodamine B assay relative to control
# Format: functional
# Conditions: read-out: GI
# How it was run: as §1
row,SMILES,inhibition of growth at 10 µM
1,COc1cc2nc(-c3ccc(Cl)cc3)cc(OCCN3CCC(O)CC3)c2cc1OC,3%
